# The list is not random: actives were taken first. Their share in the collection is about 2.6%.
# HSF-1 act – increases HSF-1 driven luciferase reporter signal | AID 504408 | actives 1.7% (n = 300,000) | NIH3T3-HGL HSF-1 luciferase reporter, MG132, 8 h; 100% = twice DMSO control signal | activation, % at 9 µM;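 active means mean replicate activation of at least 50% with a set share of replicates each reaching 50%; inconclusive means only one of those two conditions met; inactive means mean below 50% and too few replicates reaching it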;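 further: 0% = median of the neutral control wells and 100% = twice that signal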
# HSF1 inh – HSF1 inhibition | AID 2098 | NIH3T3-HGL HSE-luciferase, MG132-induced, luminescence 8 h; active compounds read low | actives 0.77% (n = 300,000) | activity change, negative = inhibition, % at 7.5 µM (by protocol);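 active means more than half of replicate wells show activity change below -50%, luminescence cut by over half; inconclusive means some wells, but at most half, below -50%; inactive means no replicate well below -50%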;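 further: luciferase reports HSF-1 transcriptional activity via heat shock element; 0% = median of DMSO wells and -100% = zero luminescence signal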
# Hsp70 activator – Hsp70 transcriptional activation, primary screen. HeLa Hsp70 promoter luciferase reporter, luminescence; scaled: vehicle 0, proteasome-inhibitor control 100%. actives 0.04% (n = 200,000). activation, % at 10 µM;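 active means activation above the mean across all tested compounds plus 3 SD, cutoff set per campaign, cut at about 5.5% in these data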;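 further: 100% = MG132 at 30 µM as the positive control and 0% = DMSO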
# Mdm2 ligase inh – inhibitors of human Mdm2 E3 ubiquitin ligase | Q00987 | cell-based MDM2 ubiquitination luciferase reporter, 2 h; 0 = plate control, 100 = twice control, blank-subtracted | signal enhancement, % at 5 µM | actives 0.11% (n = 210,000) | AID 1230;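 active means signal enhancement of 30% or more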;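 further: luminescence tracks abundance of the self-degrading MDM2-luciferase fusion protein; higher signal means inhibition of MDM2 E3 ligase activity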
# Target sequence (Q00987 whole entry, looked up, the tested form may be a part): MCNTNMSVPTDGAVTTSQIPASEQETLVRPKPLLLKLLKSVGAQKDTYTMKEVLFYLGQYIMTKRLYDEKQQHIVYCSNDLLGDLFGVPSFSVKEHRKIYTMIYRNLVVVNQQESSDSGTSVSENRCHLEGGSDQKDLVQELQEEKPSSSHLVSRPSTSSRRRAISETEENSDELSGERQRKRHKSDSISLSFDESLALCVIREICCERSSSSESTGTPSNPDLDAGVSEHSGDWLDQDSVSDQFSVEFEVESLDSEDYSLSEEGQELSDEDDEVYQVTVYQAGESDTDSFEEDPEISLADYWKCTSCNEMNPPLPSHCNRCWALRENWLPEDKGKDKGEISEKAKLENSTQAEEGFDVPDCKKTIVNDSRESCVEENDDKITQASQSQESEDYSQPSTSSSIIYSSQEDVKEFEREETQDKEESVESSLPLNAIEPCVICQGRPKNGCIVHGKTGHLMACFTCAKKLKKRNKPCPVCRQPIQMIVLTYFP
#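 Buffer or medium: Cells held in DMEM | Assay system: Stable mammalian line carrying autodegrading MDM2–luciferase fusion reporter | Quantity: 2000 cells/well | Times: 4 h settle plus 2 h compound, 37 °C | Doses: One concentration, 5 µM, with 0.2% DMSO | Technique: Luminescence with SteadyLite reagent, 15 min at room temperature | Benchmarks: Plate controls and plate blanks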
# Rad51 HR inh – blocks human Rad51 in homologous recombination; Q06609; inhibition, % at 10 µM; hRad51 DNA strand exchange, fluorescence dequenching; actives 0.085% (n = 200,000); AID 1385;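 active means inhibition above 40% at the single screening dose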;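 further: 0% = DMSO control wells and 100% = blanks with heterologous ssDNA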
#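 Material: human Rad51–ssDNA filaments; Probe or stimulus: labelled 47-mer dsDNA for strand exchange; Doses: single 10 µM dose; Incubation: 37 °C 15-min filament assembly, 30-min compound preincubation, 15-min exchange; Technique: FRET fluorescence dequenching, excitation 485 nm, emission 520 nm; Measure: Fluorescence-based percent inhibition, control- and blank-normalised; Benchmarks: plate control and blank wells.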
# HSV augment – HSV replication enhancement; maximum fold increase; AID 1956; actives 0.005% (n = 220,000); HSV replication augmentation in cells, fold increase; in the data active means maximum fold increase above about 1.5; inconclusive means no clear call, values can overlap the other calls; tested in PC3 cells
# An asterisk follows results filed as active; i = inactive; ? = inconclusive; nt = no result shown.
SMILES,HSF-1 act,HSF1 inh,Hsp70 activator,Mdm2 ligase inh,Rad51 HR inh,HSV augment
COc1ccc(-c2ccc(-c3nc4ccc(C)cn4c3NC3CCCCC3)cc2OC)cc1,-8,2,nt,nt,nt,nt
Nc1c(-c2cccc(Cl)c2)cnc2c(-c3ccccc3)cnn12,64*,26,nt,nt,nt,nt
COC(=O)Cc1cc(=O)[nH]c(Nc2nc3ccccc3o2)n1,-9,0,0,-9,5,i
COc1cccc2cc(C(=O)CS(=O)(=O)c3ccc(C(C)(C)C)cc3)c(=O)oc12,2,-3,nt,nt,nt,nt
CSc1sc(C(=O)OC(C)C)c2c1C(=O)CC(C)(C)C2,53*,30,nt,-14,-3,i
CCn1ncc(/C=N\NC(=O)Cc2ccc([N+](=O)[O-])cc2)c1C,-3,4,0,1,nt,i
COc1ccc(NC(=O)c2ccco2)cc1N,-63,-57*,0,10,-5,i
CCOC(=O)c1cccc(NC(=O)CCS(=O)(=O)c2cccs2)c1,34,15,0,-5,-8,i
CC1CCN(c2ccc(-c3cccs3)nn2)CC1,-72,-67*,nt,nt,nt,nt
COc1cccc(N(C(=O)CCl)C(C(=O)NCCc2ccccc2)c2cccs2)c1 (configuration not stated),-93,-92*,0,-15,-3,i
COC(=O)c1sccc1NC(=O)Nc1cccc(F)c1,77*,33,0,-9,17,i
O=C(O)CCC(=O)N1CCN(S(=O)(=O)c2ccc3ccccc3c2)CC1,9,-3,nt,nt,nt,nt
C#CCOCCOCCOCCNc1nc(N2CCN(C(=O)CCCCCCCCCCNC(=O)[C@H](CCCCN)n3cc(C[C@@H](C)CC)nn3)CC2)nc(N2CCN(C(=O)CCCCCCCCCCNC(=O)[C@H](CCCCN)n3cc(C[C@@H](C)CC)nn3)CC2)n1,33,20,nt,nt,nt,nt
Clc1ccc(-n2ncc3c(NCc4cccs4)ncnc32)cc1,57*,22,0,-3,-1,i
C#CCOc1ccccc1CNC1CCN(Cc2ccccc2)CC1,-4,-3,nt,nt,nt,nt
COc1ccc(/C=C/C(O)=C2/C(=O)N(C)C3(C)CC2c2ccccc2O3)cc1 (configuration not stated),65*,22,0,-12,-4,i
Cn1c(C2CCCCC2)nc2cc(N)ccc21,35,5,nt,nt,nt,nt
O=C(/C=C\c1ccccc1[N+](=O)[O-])Nc1ccccc1,30,45,0,-7,nt,i
Cc1c(C(=O)NC2CCCCC2)oc2ccc(F)cc12,28,16,nt,nt,nt,nt
COC(=O)c1ccc(CNC(=O)C(NC(=O)c2ccco2)C(C)C)cc1 (configuration not stated),-66,-58*,nt,nt,nt,nt
COc1ccc(C(=O)CSc2nnc(-c3cnccn3)n2Cc2ccco2)cc1,-5,-5,0,-4,3,i
Brc1ccc2nc(N3CCN(c4ccccc4)CC3)sc2c1,73*,41,0,-19,2,i
O=C(CSc1nnc(-c2cnccn2)n1Cc1ccco1)Nc1ccc(Br)cc1,55*,31,0,-6,-3,i
CC(=O)Nc1ccccc1OC(C)C(=O)N1CC(C)CC(C)C1 (configuration not stated),114*,56,nt,-10,-6,i
COC(=O)c1ccc(NC(=O)Cn2nc(-c3ccncc3)nc2SCC(=O)Nc2nccs2)cc1,-32,-16,0,-1,-3,i
SMILES,HSF-1 act,HSF1 inh,Hsp70 activator,Mdm2 ligase inh,Rad51 HR inh,HSV augment
S=C(Nc1ccc(Cl)cc1)c1nc2ccccc2s1,-36,-26,0,-8,11,i
CC1=NN(c2ccccc2)C(=O)/C1=C\c1cc(C)n(-c2ccccc2)c1C,29,0,0,-6,-6,i
NC(=O)c1c(NC(=O)c2ccc([N+](=O)[O-])o2)sc2c1CCCC2,116*,64,nt,nt,nt,nt
Cc1ccc(Cn2c(N3CCN(C)CC3)nc3c2c(=O)[nH]c(=O)n3C)cc1,-1,5,nt,nt,nt,nt
Brc1ccc(-c2cnc(-c3cccs3)o2)cc1,45,37,0,32*,-4,i
COc1cccc(C(=O)OCC(=O)Nc2cc(C)c(C)cc2[N+](=O)[O-])c1,-6,-4,0,-17,-4,i
O=C(Nc1cccc(Cl)c1)Nc1nc(-c2ccccc2)cs1,-4,-14,0,-7,30,i
CCC(NC(=O)CCc1c(C)c2cc3c(-c4ccccc4)coc3cc2oc1=O)C(=O)O (configuration not stated),9,0,nt,nt,nt,nt
O=S(=O)(c1ccc(Cl)cc1)N1CCC(c2nc3ccccc3[nH]2)CC1,73*,33,nt,nt,nt,nt
COc1ccc(-c2nn(-c3ccccc3)cc2/C=N/N2C(=O)CSC2=S)cc1,76*,38,0,-7,5,i
O=C(COC(=O)C1C2CC3OC(=O)C1C3C2)Nc1cccc(Cl)c1 (configuration not stated),-72,-64*,nt,nt,nt,nt
CCOC(=O)C1=NN(C(=O)Cc2ccccc2)C(O)(c2ccc(Cl)cc2)C1 (configuration not stated),32,7,0,-1,nt,nt
Cc1ccccc1CSc1nsc(N)n1,61*,16,0,-13,1,i
Oc1nc(Nc2ccccc2)sc1/C=C1\C=Nc2ccccc21,101*,74,nt,-9,-7,i
Cc1cnccc1CNC(=O)C1CCC(=O)N(Cc2ccc(Cl)cc2)C1 (configuration not stated),1,-3,nt,nt,nt,nt
O=C(CC1SC(=O)NC1=O)Oc1ccc(/C=N/NC(=O)c2ccccc2O)cc1 (configuration not stated),6,-5,nt,-22,9,i
Cc1nc2c(-c3ccc(F)cc3)cnn2c(N)c1-c1ccccc1,-83,-81*,nt,nt,nt,nt
COCCCNC(=O)CN(c1ccc(F)cc1)S(=O)(=O)c1ccc2c(c1)OCCO2,-11,-5,nt,nt,nt,nt
Cc1cc(O)c(CN(C)C)c2c1C(=O)/C(=C/c1ccco1)O2,2,4,nt,nt,nt,nt
C=CCOC(=O)c1ccc(-n2cncn2)nc1,3,-3,0,-23,8,i
COc1ccc(OC)c(NC(=O)CSCC(=O)O)c1,-92,-90*,1,-1,-3,i
O=C(NC(=S)Nc1ccc2oc(=O)ccc2c1)c1cccc(Cl)c1,13,5,nt,nt,nt,nt
COc1ccc(/C=C2\CC/C(=C\c3ccc(OC)c(OC)c3)C2=O)cc1OC,63*,29,0,-23,18,i
COc1cccc(OCc2cc(C(=O)N(C)Cc3nc4ccccc4[nH]3)no2)c1,61*,32,nt,nt,nt,nt
Cn1c(SCC(=O)NCc2ccco2)nnc1-c1cccs1,55*,22,0,-1,4,i
COC(=O)c1ccc(CSc2ncnc3ccccc23)o1,31,19,0,-16,-4,i
